In ChEMBL document CHEMBL1833955, “Optimization of (arylpiperazinylbutyl)oxindoles exhibiting selective 5-HT₇ receptor antagonist activity” (J Med Chem, 2011):

How the values were obtained:
[1] = Drug level in NMRI mouse brain at 3 mg/kg, ip after 30 mins by HPLC/MS/MS analysis; assay type: ADME, organism-based; design: dose 3 mg/kg, route intraperitoneal; conditions: read-out: Drug uptake
Procedure, shortened: (§1)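 Male NMRI mice, 25–30 g, given four compounds together ip as a cassette suspension in 0.4% methyl cellulose (n = 3/dose). After 30 min, vena cava blood and brain collected. Brain homogenised in 4 volumes of water; samples extracted with acetonitrile–water 3:1 and analysed by gradient HPLC-MS/MS against spiked calibrators. Brain/plasma given as percentage.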

[2] = biological target: T1, 5-hydroxytryptamine receptor 1A (Rattus norvegicus) (UniProt P19327); assay: Displacement of [3H]8-OH-DPAT from 5-HT1A receptor in rat frontal cortex membrane at 10^-7 M after 45 mins by scintillation counting; assay type: cell membranes
T1 sequence (whole entry): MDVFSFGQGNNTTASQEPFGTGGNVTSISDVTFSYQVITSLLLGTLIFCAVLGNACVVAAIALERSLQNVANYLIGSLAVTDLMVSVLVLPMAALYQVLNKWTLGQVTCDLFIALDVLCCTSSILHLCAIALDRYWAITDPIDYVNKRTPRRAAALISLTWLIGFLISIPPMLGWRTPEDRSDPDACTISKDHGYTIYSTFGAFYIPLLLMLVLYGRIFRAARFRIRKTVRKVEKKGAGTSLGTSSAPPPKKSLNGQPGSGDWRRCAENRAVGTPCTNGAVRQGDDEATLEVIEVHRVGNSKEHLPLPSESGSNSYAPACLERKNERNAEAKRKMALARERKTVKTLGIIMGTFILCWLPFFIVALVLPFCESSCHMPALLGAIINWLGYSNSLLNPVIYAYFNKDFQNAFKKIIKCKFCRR

[3] = Metabolic stability in human liver microsomes after 60 mins by HPLC-MS/MS analysis; assay type: ADME, Microsome; conditions: read-out: Stability
Procedure, shortened: (§2)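 Test compound at 100 nM final incubated with rat or human liver microsomes (0.33 mg/mL) at 37 °C for 0, 5, 15, 30 and 60 min. Buffer Tris-HCl pH 7.4 with Mg2+ and BSA. Reaction started with NADPH and stopped with ice-cold MeOH. Parent compound measured by HPLC-MS/MS, positive-ion MRM.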

[4] = Selectivity ratio of Ki for 5-HT1A receptor in rat frontal cortex membrane to Ki for human 5-HT7 receptor; assay type: cell membranes
[5] = Plasma concentration in NMRI mouse at 10 mg/kg, ip after 30 mins by HPLC-MS/MS analysis; assay type: ADME, organism-based; design: dose 10 mg/kg, route intraperitoneal; procedure, shortened: as §1
[6] = Drug level in NMRI mouse brain at 1 mg/kg, ip after 30 mins by HPLC/MS/MS analysis; assay type: ADME, organism-based; design: dose 1 mg/kg, route intraperitoneal; conditions: read-out: Drug uptake; procedure, shortened: as §1
Mus musculus [7] = assay: Antidepressant activity in ip dosed NMRI mouse assessed as decrease in immobility time administered 30 mins prior to test measured last 4 mins of 6 mins testing period by forced swimming test; assay type: functional; conditions: read-out: MED
Procedure, shortened: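 Mice given drug or vehicle ip 30 min before test. Each mouse placed in a 17.7 cm high, 12 cm diameter glass cylinder holding 25 °C water to 12.5 cm depth, four mice at a time. Immobility (floating, only movements keeping head above water) timed over the last 4 min of a 6 min session.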

[8] = Plasma concentration in NMRI mouse at 1 mg/kg, ip after 30 mins by HPLC-MS/MS analysis; assay type: ADME, organism-based; design: dose 1 mg/kg, route intraperitoneal; procedure, shortened: as §1
[9] = biological target: T2, Adrenergic receptor alpha-1 (Rattus norvegicus, UniProt P15823+P23944+P43140); assay: Displacement of [3H]prazosin from alpha1-adrenergic receptor in rat frontal cortex membrane after 45 mins by scintillation spectrometry; assay type: cell membranes
T2 sequence (P15823 whole entry): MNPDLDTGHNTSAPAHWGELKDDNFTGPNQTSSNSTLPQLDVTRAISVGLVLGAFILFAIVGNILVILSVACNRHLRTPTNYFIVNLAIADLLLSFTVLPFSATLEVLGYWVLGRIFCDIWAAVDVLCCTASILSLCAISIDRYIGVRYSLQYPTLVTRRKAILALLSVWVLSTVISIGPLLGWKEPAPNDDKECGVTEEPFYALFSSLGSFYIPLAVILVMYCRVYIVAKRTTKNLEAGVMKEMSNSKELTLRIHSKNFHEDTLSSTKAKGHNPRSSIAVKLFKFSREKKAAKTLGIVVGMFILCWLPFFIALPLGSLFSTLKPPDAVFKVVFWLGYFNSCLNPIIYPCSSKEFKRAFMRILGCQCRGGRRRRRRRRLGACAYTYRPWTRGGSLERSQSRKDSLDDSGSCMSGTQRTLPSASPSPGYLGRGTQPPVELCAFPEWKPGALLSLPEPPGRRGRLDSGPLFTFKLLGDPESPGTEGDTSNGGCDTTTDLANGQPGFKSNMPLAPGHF
T2 sequence (P23944 whole entry): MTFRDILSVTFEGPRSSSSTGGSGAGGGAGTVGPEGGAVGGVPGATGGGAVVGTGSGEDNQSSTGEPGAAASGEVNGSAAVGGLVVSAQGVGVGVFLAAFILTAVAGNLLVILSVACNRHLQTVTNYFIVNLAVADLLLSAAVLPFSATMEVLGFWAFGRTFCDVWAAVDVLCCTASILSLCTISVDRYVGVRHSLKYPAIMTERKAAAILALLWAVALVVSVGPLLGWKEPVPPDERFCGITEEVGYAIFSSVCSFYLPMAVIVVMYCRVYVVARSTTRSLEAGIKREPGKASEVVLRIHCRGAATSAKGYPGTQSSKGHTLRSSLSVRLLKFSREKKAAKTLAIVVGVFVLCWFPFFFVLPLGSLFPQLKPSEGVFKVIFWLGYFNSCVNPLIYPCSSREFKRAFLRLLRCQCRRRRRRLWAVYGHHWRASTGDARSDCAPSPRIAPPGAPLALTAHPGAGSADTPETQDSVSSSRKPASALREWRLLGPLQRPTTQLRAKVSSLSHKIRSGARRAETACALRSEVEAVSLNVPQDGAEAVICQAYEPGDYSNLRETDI
T2 sequence (P43140 whole entry): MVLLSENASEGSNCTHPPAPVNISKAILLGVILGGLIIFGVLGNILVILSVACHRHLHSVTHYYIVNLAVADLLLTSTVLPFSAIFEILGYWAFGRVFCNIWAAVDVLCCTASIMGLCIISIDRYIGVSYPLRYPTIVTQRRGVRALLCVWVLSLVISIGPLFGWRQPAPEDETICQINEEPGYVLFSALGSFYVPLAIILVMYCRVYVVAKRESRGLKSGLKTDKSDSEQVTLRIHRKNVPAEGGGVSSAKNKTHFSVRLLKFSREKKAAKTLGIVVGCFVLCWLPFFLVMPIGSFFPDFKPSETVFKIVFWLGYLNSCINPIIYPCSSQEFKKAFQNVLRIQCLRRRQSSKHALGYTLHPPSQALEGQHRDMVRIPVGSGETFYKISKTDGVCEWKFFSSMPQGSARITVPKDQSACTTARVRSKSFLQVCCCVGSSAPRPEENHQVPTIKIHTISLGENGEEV
Procedure, shortened: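 Rat frontal cortex tissue frozen on dry ice, homogenised in 50 mM Tris-HCl pH 7.7 and washed by centrifugation. [3H]prazosin at 0.6 nM; 10 μM prazosin defines nonspecific binding. 45 min at 25 °C, GF/B filtration, scintillation counting. Triplicates; Ki from two nine-concentration curves fitted to a single-site model.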

[10] = Drug level in NMRI mouse brain at 10 mg/kg, ip after 30 mins by HPLC/MS/MS analysis; assay type: ADME, organism-based; design: dose 10 mg/kg, route intraperitoneal; conditions: read-out: Drug uptake; procedure, shortened: as §1
[11] = Selectivity ratio of Ki for alpha1-adrenergic receptor in rat frontal cortex membrane to Ki for human 5-HT7 receptor; assay type: cell membranes
[12] = Plasma concentration in NMRI mouse at 3 mg/kg, ip after 30 mins by HPLC-MS/MS analysis; assay type: ADME, organism-based; design: dose 3 mg/kg, route intraperitoneal; procedure, shortened: as §1
[13] = Metabolic stability in rat liver microsomes after 60 mins by HPLC-MS/MS analysis; assay type: ADME, Microsome; conditions: read-out: Stability; procedure, shortened: as §2
[14] = biological target: T3, 5-hydroxytryptamine receptor 1A (Rattus norvegicus, UniProt P19327); assay: Displacement of [3H]8-OH-DPAT from 5-HT1A receptor in rat frontal cortex membrane after 45 mins by scintillation counting; assay type: cell membranes
T3 sequence (P19327 whole entry): T1 sequence (whole entry)
Procedure, shortened: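 Membranes from adult rat frontal cortex, prepared in 50 mM Tris-HCl pH 7.7 with washes and a 37 °C preincubation. Incubation buffer: 6.66 mM CaCl2, 16.66 μM pargyline, 0.166% ascorbic acid. Ligand 1.5 nM [3H]8-OH-DPAT; 10 μM 5-HT defines nonspecific binding. 45 min at 25 °C, GF/B filtration, scintillation counting. Triplicates; Ki from two nine-point curves, single-site fit.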

Mus musculus [15] = assay: Anxiolytic activity in ip dosed NMRI mouse assessed as behavioral activity administered 30 mins prior to test measured up to 5 mins by light-dark test; assay type: functional; conditions: read-out: MED
Procedure, shortened: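 Male NMRI mice, 25–33 g, housed in the dark, dosed ip 30 min before test. Each mouse placed in the centre of the lit side of an automated two-compartment chamber under a 2-lx light. Activity recorded for 5 min: time in each area, transitions, horizontal and vertical activity. Means ± SEM, one-way ANOVA with Duncan's test; MED reported.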

[16] = biological target: 5-hydroxytryptamine receptor 7 (Homo sapiens, UniProt P34969); assay: Displacement of [3H]CT from human 5-HT7 receptor expressed in CHO cells by scintillation spectrometry; assay type: cell-based
Sequence of 5-hydroxytryptamine receptor 7 (P34969 whole entry): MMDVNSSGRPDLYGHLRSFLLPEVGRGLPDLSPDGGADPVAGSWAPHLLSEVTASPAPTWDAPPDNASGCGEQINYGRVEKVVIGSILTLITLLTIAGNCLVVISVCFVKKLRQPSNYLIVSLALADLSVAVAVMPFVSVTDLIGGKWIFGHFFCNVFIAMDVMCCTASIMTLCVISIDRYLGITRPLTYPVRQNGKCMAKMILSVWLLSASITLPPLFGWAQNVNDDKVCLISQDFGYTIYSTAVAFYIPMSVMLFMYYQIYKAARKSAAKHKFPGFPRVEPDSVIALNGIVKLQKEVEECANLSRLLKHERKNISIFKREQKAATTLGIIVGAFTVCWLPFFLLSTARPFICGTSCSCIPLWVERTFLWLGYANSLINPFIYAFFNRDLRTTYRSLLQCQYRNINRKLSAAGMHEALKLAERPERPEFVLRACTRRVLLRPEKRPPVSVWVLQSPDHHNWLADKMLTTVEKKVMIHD
Procedure, shortened: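 Cloned human 5-HT7 receptor from CHO cells, run under the supplier's recommended conditions with [3H]CT. Nonspecific binding with 25 μM clozapine. Ended by GF/C filtration, then scintillation counting. Ki taken from two nine-concentration displacement curves run in triplicate, single-site fit.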

Rattus norvegicus = assay: Anxiolytic activity in ip dosed Wistar rat assessed as number of punished licks administered 30 mins prior to test by conflict drinking Vogel test; assay type: functional; conditions: read-out: MED
Procedure, shortened: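 Male Wistar rats, 160–180 g, water-deprived 48 h and fasted 24 h. Drug or vehicle given ip 30 min before testing, carried out in a quiet room at 23 °C between 07:30 and 13:00. Modified Vogel procedure. Mean ± SEM tolerated shocks per group, one-way ANOVA with Duncan's test; MED reported.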

Row | Structure (SMILES) | concentration at 0.5 h [1] [nM] | inhibition [2] [%] | remaining at 1 h [3] [%] | Ratio Ki [4] | concentration at 0.5 h [5] [nM] | concentration at 0.5 h [6] [nM] | concentration at 0.5 h [8] [nM] | Ki [9] [nM] | concentration at 0.5 h [10] [nM] | Ratio Ki [11] | concentration at 0.5 h [12] [nM] | remaining at 1 h [13] [%] | Ki [14] [nM] | Ki [16] [nM] | minimal effective dose (Mus musculus [7]) [mg/kg] | minimal effective dose (Mus musculus [15]) [mg/kg] | minimal effective dose (Rattus norvegicus) [mg/kg]
1 | CCC1(CCCCN2CCN(c3ccc(F)cc3)CC2)C(=O)Nc2ccccc21 (centres undefined) | 431 | 10 | 34 | > 100 | 168 | 62 | 34 | 39 | 364 | 91 | 178 | 8 | – | – | > 10 | – | –
2 | CCC1(CCCCN2CCN(c3ccc(Cl)cc3)CC2)C(=O)Nc2ccccc21 (centres undefined) | 141 | 11 | 34 | > 100 | 399 | 42 | 70 | 93 | 379 | 245 | 245 | 9 | – | – | – | > 10 | –
3 | CCC1(CCCCN2CCN(c3ccc(Cl)cc3)CC2)C(=O)Nc2c1cc(Cl)c(F)c2Cl (centres undefined) | – | 10 | 76 | – | – | – | – | 380 | – | 4 | – | 72 | – | 96 | > 30 | > 10 | > 20
4 | CCC1(CCCCN2CCN(c3ccc(Cl)cc3)CC2)C(=O)Nc2c(Cl)cc(Cl)cc21 (centres undefined) | – | 5 | 53 | > 100 | – | – | – | 110 | – | 12 | – | 76 | – | 9.5 | > 30 | 1 | 5

Further lines, with some results ahead:

Row | concentration at 0.5 h [1] [nM] | inhibition [2] [%] | remaining at 1 h [3] [%] | Ratio Ki [4] | concentration at 0.5 h [5] [nM] | concentration at 0.5 h [6] [nM] | concentration at 0.5 h [8] [nM] | Ki [9] [nM] | concentration at 0.5 h [10] [nM] | Ratio Ki [11] | concentration at 0.5 h [12] [nM] | remaining at 1 h [13] [%] | Ki [14] [nM] | Ki [16] [nM] | Structure (SMILES) | minimal effective dose (Mus musculus [7]) [mg/kg] | minimal effective dose (Mus musculus [15]) [mg/kg] | minimal effective dose (Rattus norvegicus) [mg/kg]
5 | 613 | – | 31 | 115 | 272 | 65 | 22 | 31 | 824 | 78 | 168 | 4 | 46 | 0.4 | CCC1(CCCCN2CCN(c3cccc(Cl)c3)CC2)C(=O)Nc2ccccc21 (centres undefined) | – | > 20 | > 10
6 | 223 | 11 | 29 | > 100 | 861 | 43 | 31 | 125 | 1150 | 208 | 174 | 13 | – | 0.6 | CCC1(CCCCN2CCN(c3ccc(Cl)c(Cl)c3)CC2)C(=O)Nc2ccccc21 (centres undefined) | > 10 | – | –
7 | 23 | 0 | 23 | > 100 | 8 | 17 | 10 | 175 | 27 | 159 | 14 | 21 | – | 1.1 | CCC1(CCCCN2CCN(c3ccc(Cl)cc3)CC2)C(=O)Nc2ccc(Cl)cc21 (centres undefined) | > 10 | – | –
8 | 186 | 9 | 36 | > 100 | 271 | 51 | 44 | 190 | 342 | 68 | 211 | 17 | – | – | CCC1(CCCCN2CCN(c3ccc(Cl)cc3)CC2)C(=O)Nc2ccc(F)cc21 (centres undefined) | – | > 10 | –
9 | 827 | – | 39 | 135 | 744 | 216 | 21 | 26 | 4310 | 53 | 114 | 9 | 66 | – | O=C1Nc2ccccc2C1CCCCN1CCN(c2cccc(Cl)c2)CC1 (centres undefined) | – | > 10 | –
